Measurements from different studies.
Each line is one published result; the experiments were not run side by side.
Adra1b: Alpha-1B adrenergic receptor (Adra1b, Rattus norvegicus, UniProt P15823)
XDH: Xanthine dehydrogenase/oxidase (XDH, Bos taurus, UniProt P80457)
NT5E: 5'-nucleotidase (NT5E, Homo sapiens, UniProt P21589)

Cc1cc(O)c(-c2ccc([C@@H](C)CN(C)C)cc2)c2c1[nH]c(=O)c1sccc12 — inhibition (Cyclin-dependent kinase 13 (CDK13, Homo sapiens, UniProt Q14004); enzyme activity, inhibitor; 0.1 µM): -1.62%
CCN1/C(=C/C(C)=O)Sc2ccc(F)cc21 — inhibition (Adra1b; ligand displacement, radioligand; 10 µM): 4.13%
O=C(O)CCc1nccc2c3ccccc3n(Cc3ccc(Br)c4ccccc34)c12 — inhibition (XDH; enzyme activity, inhibitor, absorbance; 10 µM): 16.4%
O=C(O[C@@H]1COC(=O)c2cc(O)c(O)c(O)c2-c2c(cc(O)c(O)c2O)C(=O)O[C@H]1[C@@H]1OC(=O)c2cc(O)c(O)c(O)c2-c2c(O)c(O)c(O)c3c2C(=O)O[C@H]1[C@@H]3O)c1cc(O)c(O)c(O)c1 — inhibition (XDH; enzyme activity, inhibitor; 25 µg/mL): 29.8%
Cc1cccc(NC(=O)c2sc3nc(C)cc(C)c3c2N)n1 — inhibition (NT5E; enzyme activity, inhibitor; 10 µM): -21%
O=C(O)/C=C/c1nccc2c3ccccc3n(Cc3ccc(Br)c4ccccc34)c12 — inhibition (XDH; enzyme activity, inhibitor, absorbance; 10 µM): 17.8%
Oc1ncnc2[nH]ncc12 — inhibition (XDH; enzyme activity, inhibitor; 25 µg/mL): > 90%
N#Cc1c(C(F)(F)F)cc(-c2ccccc2)nc1SCC(=O)Nc1ccccc1 — inhibition (NT5E; enzyme activity, inhibitor; 10 µM): 16%
NC/C(=C\F)COc1cccc(Cn2c(=S)[nH]c(=O)c3[nH]cnc32)c1 — inhibition (Adra1b; ligand displacement, radioligand; 10 µM): < 50%
COCCOCCOCCNC(=O)c1sc2nc(-c3ccccc3)cc(C(F)(F)F)c2c1N — inhibition (NT5E; enzyme activity, inhibitor; 10 µM): -9%
C#Cc1cc(-c2cc(Nc3nc(N[C@@H](C)c4ccc(F)cn4)ncc3Cl)n[nH]2)ccc1C=O — inhibition (Mitogen-activated protein kinase kinase kinase kinase 5 (MAP4K5, Homo sapiens, UniProt Q9Y4K4); enzyme activity, inhibitor; 0.2 µM): 92%
O=C(NS(=O)(=O)c1ccccc1)c1cc2ccccc2n1Cc1ccc(C2CC2)c2ccccc12 — inhibition (XDH; enzyme activity, inhibitor, absorbance; 10 µM): 2.49%
